Results on 3 molecules are retold here after ChEMBL document CHEMBL1649236, “The structure of the dizinc subclass B2 metallo-beta-lactamase CphA reveals that the second inhibitory zinc ion binds in the histidine site” (Antimicrob Agents Chemother, 2009).

In experiment [1] the test system is Aeromonas hydrophila. Put plainly: Activity of Aeromonas hydrophila metallo-betalactamase CphA N233A mutant expressed in Escherichia coli BL21(DE3) by spectrophotometric analysis in presence of < 0.4 uM zinc ions. A digest of the protocol:
(§1)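 Steady-state kinetics (kcat, Km, kcat/Km) at 30°C in 15 mM cacodylate pH 6.5, no added Zn2+ (free [Zn2+] < 0.4 µM), enzyme as the mono-zinc form (one Zn per molecule). Substrates imipenem, nitrocefin and CENTA. N233A mutant from E. coli BL21 (DE3) pLysS Star, purified to homogeneity, mass checked by ESI-MS. Standard errors below 10%.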

Experiment [2] has as its system Aeromonas hydrophila. Put plainly: Ratio of Kcat to Km for Aeromonas hydrophila metallo-betalactamase CphA N233A mutant expressed in Escherichia coli BL21(DE3) by spectrophotometric analysis in presence of < 0.4 uM zinc ions. A digest of the protocol:
as §1

Usually Km stands for the substrate concentration at which the rate is half of its maximum. For orientation: kcat means the number of substrate molecules converted per active site and unit of time at saturation. The kcat/Km is the turnover number divided by the Michaelis constant. As to `C[C@@H](O)[C@H]1C(=O)N2C(C(=O)O)=C(SCCNC=N)C[C@H]12`, in the experiment with Aeromonas hydrophila [1], the Km was > 1000 µM and the kcat was > 700 s⁻¹. The kcat/Km in the experiment on Aeromonas hydrophila [2] stood at 700000 M⁻¹ s⁻¹.
Taken in the same sequence, the figures for `O=C(Cc1cccs1)N[C@@H]1C(=O)N2C(C(=O)O)=C(/C=C/c3ccc([N+](=O)[O-])cc3[N+](=O)[O-])CS[C@H]12` were 55 µM, 0.03 s⁻¹ and 520 M⁻¹ s⁻¹.
Taken in the same sequence, the figures for `O=C(Cc1cccs1)N[C@@H]1C(=O)N2C(C(=O)O)=C(CSc3ccc([N+](=O)[O-])c(C(=O)O)c3)CS[C@H]12` were 14 µM, 0.0035 s⁻¹ and 250 M⁻¹ s⁻¹.
